The IC50 is the concentration that gives 50% inhibition.

The text below walks through data of ChEMBL document CHEMBL1914409, “Cytotoxicity and gene expression profiles of novel synthesized steroid derivatives as chemotherapeutic anti-breast cancer agents” (Bioorg Med Chem, 2011).

The source made the active and inactive calls. The rule behind the calls is not given here.

Experiment [1] relates to MCF7. As to the kind of experiment: Cytotoxicity against human MCF7 cells assessed as growth inhibition at 12.5 ug/ml after 24 hrs by SRB assay. It counts as functional. An outline of the steps: (§1)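 MCF-7 (ATCC) kept in RPMI-1640 with penicillin/streptomycin and FBS, used at 90% confluence and seeded at 5×10^4–10^5 cells/well. Exposed to 5, 12.5, 25 or 50 µg/mL of compound in DMSO for 24, 48 or 72 h, with vehicle-treated controls and 6 wells per concentration. Cells fixed in cold TCA and stained with 0.4% SRB; dye taken up in 10 mM Tris pH 10.5 and read at 564 nm. Result given as % growth inhibition versus control.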

Experiment [2] concerns MCF7. Briefly: Cytotoxicity against human MCF7 cells assessed as growth inhibition at 25 ug/ml after 24 hrs by SRB assay. It counts as functional. The method in brief:
as §1
In general terms: Sulforhodamine B stains cellular protein and so reports cell mass.

The test system of experiment [3] is MCF7. Briefly: Cytotoxicity against human MCF7 cells assessed as growth inhibition at 50 ug/ml after 24 hrs by SRB assay. It counts as functional, cell-based. An outline of the steps:
as §1

Experiment [4] concerns MCF7. As to the kind of experiment: Cytotoxicity against human MCF7 cells assessed as growth inhibition at 25 ug/ml after 48 hrs by SRB assay. It counts as functional, cell-based. An outline of the steps: as §1
Experiment [5] relates to MCF7. As to the kind of experiment: Cytotoxicity against human MCF7 cells assessed as growth inhibition at 50 ug/ml after 48 hrs by SRB assay. It counts as functional, cell-based. An outline of the steps:
as §1

Experiment [6] relates to MCF7. Briefly: Cytotoxicity against human MCF7 cells assessed as growth inhibition at 5 ug/ml after 72 hrs by SRB assay relative to control. It counts as functional. The method in brief:
as §1

Experiment [7] has as its system MCF7. Briefly: Cytotoxicity against human MCF7 cells assessed as growth inhibition after 24 hrs by SRB assay. It counts as functional, cell-based. To be noted: MCF7, 24 h. An outline of the steps: as §1
The subject of experiment [8] is MCF7. Briefly: Cytotoxicity against human MCF7 cells assessed as growth inhibition after 48 hrs by SRB assay. It counts as functional, cell-based. The following applies: MCF7, 48 h. An outline of the steps:
as §1

In experiment [9] the test system is MCF7. Briefly: Cytotoxicity against human MCF7 cells assessed as growth inhibition after 72 hrs by SRB assay. It counts as functional, cell-based. The following applies: MCF7, 72 h. An outline of the steps: as §1
Experiment [10] deals with MCF7. Briefly: Reduction in VEGF mRNA expression in human MCF7 cells by RT-PCR relative to control. It counts as functional, cell-based. An outline of the steps: (§2)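 RNA taken from MCF-7 cells after 48 h treatment in the cytotoxicity study, then oligo(dT)-primed reverse transcription (25 °C 10 min, 42 °C 1 h). Semi-quantitative PCR run with VEGF 40 cycles (59 °C annealing), CYP19 50 cycles (60 °C), hAP-2γ 20 cycles (65 °C) and β-actin 40 cycles (60 °C). Gel band intensity expressed as a ratio to β-actin; P<0.05.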

For experiment [11], the system named is MCF7. Briefly: Reduction in CYP19 mRNA expression in human MCF7 cells by RT-PCR relative to control. It counts as functional, cell-based. An outline of the steps:
as §2

The subject of experiment [12] is MCF7. Briefly: Reduction in AP-2 gamma mRNA expression in human MCF7 cells by RT-PCR relative to control. It counts as functional, cell-based. The method in brief: as §2
In experiment [13] the test system is MCF7. Briefly: Cytotoxicity against human MCF7 cells assessed as growth inhibition at 5 ug/ml after 48 hrs by SRB assay. It counts as functional, cell-based. The method in brief:
as §1

In experiment [14] the test system is MCF7. As to the kind of experiment: Cytotoxicity against human MCF7 cells assessed as growth inhibition at 12.5 ug/ml after 48 hrs by SRB assay. It counts as functional, cell-based. The method in brief: as §1
For experiment [15], the system named is MCF7. As to the kind of experiment: Cytotoxicity against human MCF7 cells assessed as growth inhibition at 12.5 ug/ml after 72 hrs by SRB assay. It counts as functional. The following applies: MCF7, 72 h, read-out: GI. The method in brief:
as §1

Take `C[C@]12CC[C@H]3[C@@H](CCC4=CC(=O)CC[C@@]43C)[C@@H]1CC[C@@H]2n1c(=S)n(-c2ccccc2)c(=O)c2ccccc21`: the “growth inhibition (GI)” value in experiment [1], in experiment [2], in experiment [3], in experiment [4], in experiment [5] and in [6] was “Active” throughout. Besides, the values for the IC50 in experiment [7], in experiment [8] and in [9] were 13.1 µM, 12.5 µM and 17.5 µM, respectively. The result in [10], in experiment [11] and in experiment [12] was Active.

As for `CC(=O)O[C@H]1CC[C@@]2(C)[C@@H](CC[C@@H]3[C@@H]2CC[C@]2(C)c4nc(CC#N)sc4C[C@@H]32)C1`, the inhibition of growth at 12.5 µg/mL in [1] (MCF7, 24 h, read-out: GI) is 91%; in [15] it was 91%. The inhibition of growth at 25 µg/mL in [2] (MCF7, 24 h, read-out: GI) came out at 85%. Further, the “growth inhibition (GI)” value in experiment [3], in experiment [13], in experiment [14], in experiment [4] and in experiment [5] was “Active” throughout. The inhibition of growth at 5 µg/mL in experiment [6] (MCF7, 72 h, read-out: GI) worked out at 93%. The IC50 was determined as 2.9 µM in experiment [7], 2.5 µM in [8] and 2.9 µM in experiment [9]. The result in experiment [10], in experiment [11] and in [12] was Active.

Take `C[C@]12CC[C@H]3[C@@H](CCC4=C[C@]5(CC[C@@]43C)OC5C(=O)c3ccccc3)[C@@H]1CC[C@@H]2O` (stereo partly specified): the “growth inhibition (GI)” value in experiment [1], in [2], in experiment [3], in experiment [5] and in experiment [6] was “Active” throughout. Moreover, the “growth inhibition (GI)” value in experiment [4] is “inactive”. In addition, the figures for the IC50 in experiment [7], in experiment [8] and in experiment [9] were 15.1 µM, 16 µM and 12 µM, respectively. Besides, the result in [10], in experiment [11] and in [12] was Active.

Regarding `CC(=O)O[C@H]1CC[C@@]2(C)[C@@H](CC[C@@H]3[C@@H]2CC[C@]2(C)/C(=N/C4CCNN=C4O)CC[C@@H]32)C1` (stereo partly specified), the “growth inhibition (GI)” value in experiment [2], in [3], in [14], in [4], in [5] and in experiment [6] was “Active” each time. For the same molecule, the half-inhibitory concentration (IC50) in [7] stood at 18.5 µM; in experiment [8], 9.9 µM; in [9], 11.5 µM. Besides, the result in [10], in experiment [11] and in [12] was Active.

Take `C[C@]12CC[C@H](O)C[C@@H]1CC[C@@H]1[C@@H]2CC[C@@]2(C)[C@H]1CC[C@]21OC1C(=O)c1ccccc1` (stereo partly specified): the “growth inhibition (GI)” value in experiment [1], in experiment [2], in [3], in [14], in experiment [4] and in experiment [5] was “Active” in each case. Further, the “growth inhibition (GI)” value in experiment [6] was “Active”. For the same molecule, the IC50 in experiment [7] was 17.1 µM; in [8] it was 7.3 µM; in experiment [9], 17.3 µM. The result in experiment [10], in [11] and in experiment [12] was Active.

Consider `COc1cccc2c1C(=O)c1c(O)c3c(c(O)c1C2=O)C[C@@](O)(C(=O)CO)C[C@@H]3O[C@H]1C[C@H](N)[C@H](O)[C@H](C)O1`, for which the result in experiment [10], in experiment [11] and in experiment [12] was Active.

Turning to `C[C@]12CC[C@H]3[C@@H](CCC4=CC(=O)CC[C@@]43C)[C@@H]1CC[C@@H]2n1c(=S)n(-c2ccccc2)c(=O)c2cc(F)ccc21`, the “growth inhibition (GI)” value in experiment [2], in experiment [3], in [4], in experiment [5] and in experiment [6] was “Active” in each case. The values for the concentration for half-maximal inhibition (IC50) in experiment [7], in experiment [8] and in experiment [9] were 17.7 µM, 11.5 µM and 16 µM, respectively. For the same molecule, the result in experiment [10], in experiment [11] and in [12] was Active.

As for `CC(=O)O[C@H]1CC[C@@]2(C)[C@@H](CC[C@@H]3[C@@H]2CC[C@]2(C)/C(=N/c4ccc(S(=O)(=O)N(CCO)c5ncccn5)cc4)CC[C@@H]32)C1`, the “growth inhibition (GI)” value in [1], in experiment [2], in [3], in [14], in experiment [4] and in experiment [6] was “Active” in each case. In [5], the “growth inhibition (GI)” value is “inactive”. For the same molecule, the IC50 in experiment [7] was found to be 14.7 µM; in experiment [8], 7.5 µM; in [9], 10 µM. In addition, the outcome in experiment [10], in experiment [11] and in [12] was Active.
